# Measured values gathered from unrelated publications.
# Protocols differ between the studies behind these lines.
# Target: Serine/threonine-protein kinase 33 (STK33, Homo sapiens, UniProt Q9BYT3)
SMILES,test,conditions,quantity,value
Cn1nc(C(=O)NCc2ccc(C(=O)O)cc2)cc1-c1ccc2[nH]ccc2c1,"cell-free assay, competition with immobilised ligand",0.1 µM,remaining binding,87%
Cn1cncc1C1=CN(c2ncnc3[nH]cnc23)CCS1,"enzyme activity, inhibitor, radiometric",2 µM,inhibition,80.5%
Cn1nc(C(F)(F)F)cc1-c1cnc(N2CCc3cc(S(=O)(=O)Nc4c(F)cc(Cl)cc4F)cc(N4CCCC4=O)c32)nc1,"cell-free assay, competition with immobilised ligand",1 µM,remaining binding,100%
CC(C)c1ccc(NC(=O)c2cccs2)c(-c2nc3ccccc3[nH]c2=O)c1,"enzyme activity, inhibitor",1 µM,activity vs control,39%
COc1cc(/C=C/C(=O)CC(=O)/C=C/c2ccc(O)c(OC)c2)ccc1O,"enzyme activity, inhibitor",1 µM,activity vs control,25%
Cc1cnc(NC2CCOCC2)nc1-n1cnc(C(=O)NC(CN)c2cc(F)cc(Cl)c2)c1 (stereo not shown),"enzyme activity, inhibitor, radiometric",1 µM,remaining activity,71%
CS(=O)(=O)N1CCCC(NC(=O)[C@H](CCC2CCCCC2)NC(=O)c2ccc(CNc3ncnc4c3nnn4-c3ccccc3)cc2)C1 (stereo partly shown),"cell-free assay, competition with immobilised ligand",0.1 µM,remaining binding,84%
Cc1cc(NC(=O)c2cccc3cc(-c4cccc5[nH]nc(N)c45)ccc23)ccc1F,"enzyme activity, inhibitor",0.1 µM,activity vs control,126%
Cc1ccc(Nc2nccc(N(C)c3ccc4c(C)n(C)nc4c3)n2)cc1S(N)(=O)=O,"enzyme activity, inhibitor",10 µM,inhibition,34%
CCCOc1ccc(OC)c(F)c1C(=O)c1ccc(C(=O)N[C@@H]2CNC[C@H]2NC(=O)c2ccc3[nH]ncc3c2)cc1,"enzyme activity, inhibitor",10 µM,remaining activity,7%
CC(C)(O)[C@H]1CC[C@H](Nc2ccc3ncc(-c4cccc(C(F)(F)F)c4)n3n2)CC1,"enzyme activity, inhibitor",1 µM,remaining activity,40.5%
CCCS(=O)(=O)Nc1ccc(F)c(C(=O)c2c[nH]c3ncc(-c4ccc(Cl)cc4)cc23)c1F,"enzyme activity, inhibitor",1 µM,inhibition,< 10%
CN(C)c1ncnc(-c2ccc3nc(Nc4cc(CN5CCN(C(=O)CC(F)(F)F)CC5)ccn4)[nH]c3c2)c1Cl,"cell-free assay, competition with immobilised ligand",1 µM,remaining binding,100%
O=C(Nc1cnn(-c2csc(C(=O)NC3COC3)c2)c1)Nc1c(F)cccc1Cl,"enzyme activity, inhibitor",5 µM,remaining activity,81.8%
FC(F)(F)Oc1cccc(-c2cnc3ccc(-c4ccncc4)nn23)c1,"enzyme activity, inhibitor, radiometric",1 µM,activity vs control,95%
Cn1cnc(Br)c1C1=CN(c2ncnc3[nH]cnc23)CCS1,"enzyme activity, inhibitor, radiometric",2 µM,inhibition,78.4%
CCc1ccccc1C(=O)Nc1n[nH]c2c(C)c(F)c(C3C(C#N)=C(C)N(C)C(C)=C3C#N)cc12,"cell-free assay, competition with immobilised ligand",1 µM,remaining binding,100%
COc1cc(Cl)c(C(=O)N[C@@H](CN[C@H]2CC[C@@H](N)CC2)Cc2ccc(C#N)cc2)cc1-c1ccc(CN[C@H](C)c2ccc(C)cc2)o1,"enzyme activity, inhibitor",1 µM,remaining activity,99%
COc1cc(Nc2cnc(C#N)c(O[C@H](C)CN(C)C)n2)ncc1-c1cnn(C)c1,"enzyme activity, inhibitor, radiometric",1 µM,remaining activity,59%
